Experimental data from ChEMBL document CHEMBL3351339, “Delineation of the role of glycosylation in the cytotoxic properties of quercetin using novel assays in living vertebrates” (J Nat Prod, 2014).
Active and inactive are the calls of the source. The rule behind the calls is not given here.

Legend:
[1] = system: HCT-116; test: Cytotoxicity against human HCT116 cells at 1.25 to 20 uM after 96 hrs by MTT assay; assay type: functional, cell-based
In short: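 HCT116 cells in DMEM with 10% FBS, seeded at 4 × 10^3 per well and left overnight at 37 °C. Treated in 1% FBS–DMEM for 96 h, then MTT for 3 h. Formazan dissolved in DMSO, absorbance read at 570 nm. DMSO vehicle control. Two independent assays, mean ± SD.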

[2] = system: Cancer cell lines; test: Antitumor activity against human HCT116 cells xenografted in 48 hpf zebrafish embryo assessed as inhibition of cancer cell proliferation at 80 uM treated for 4 days; assay type: functional, cell-based
In short: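 HCT116 cells labelled with 2 μg/mL DiI were injected into the yolk sac of 48 hpf embryos. Embryos were held singly in E3 without methylene blue with compound (80 μM), 10 μM API-H7 as positive control or DMSO, at 31 °C for 96 h, 8 per group. Larvae were dissociated with collagenase/dispase for 2 h at 37 °C, fixed in paraformaldehyde, and fluorescent cells counted by microscopy. Two independent assays.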

[3] = system: HCT-116; test: Induction of apoptosis in human HCT116 cells assessed as PARP cleavage at 20 uM after 72 hrs by immunoblotting; assay type: functional, cell-based
In short: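 HCT116 cells were treated with 20 μM compound for 72 h and lysed in ice-cold buffer with PMSF and protease inhibitors. Protein in the cleared supernatant was measured by BCA, and PARP cleavage was detected by western blot with actin as reference.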

[4] = organism: Danio rerio; test: Teratogenic effect in zebrafish assessed as delayed hatching at 160 uM after 72 hrs by microscopy; assay type: organism-based; details: in vivo
In short: (§1)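 Fertilized eggs were exposed from the eight-cell stage, 8 per well, at 31 °C for 72 h. Development, malformations and survival were then recorded by microscopy.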

[5] = organism: Danio rerio; test: Teratogenic effect in zebrafish assessed as skeletal deformities at 160 uM after 72 hrs by microscopy; assay type: organism-based; details: in vivo; in short: as §1
[6] = organism: Danio rerio; test: Teratogenic effect in zebrafish assessed as abnormal heart at 160 uM after 72 hrs by microscopy; assay type: organism-based; details: in vivo; in short: as §1
[7] = organism: Danio rerio; test: Teratogenic effect in zebrafish assessed as abnormal head at 160 uM after 72 hrs by microscopy; assay type: organism-based; details: in vivo; in short: as §1
[8] = organism: Danio rerio; test: Teratogenic effect in zebrafish assessed as slow heartbeat at 160 uM after 72 hrs by microscopy; assay type: organism-based; details: in vivo; in short: as §1
[9] = system: Danio rerio; test: Teratogenic effect in zebrafish assessed as heart sac edema at 160 uM after 72 hrs by microscopy; assay type: organism-based; details: in vivo; in short: as §1
[10] = organism: Danio rerio; test: Teratogenic effect in zebrafish assessed as abnormal development of yolk sac at 160 uM after 72 hrs by microscopy; assay type: toxicity, organism-based; details: in vivo; in short: as §1
[11] = organism: Danio rerio; test: Teratogenic effect in zebrafish assessed as developmental toxicity at 40 to 80 uM after 72 hrs by microscopy; assay type: organism-based; details: in vivo; in short: as §1
[12] = system: Cancer cell lines; test: Antitumor activity against human HCT116 cells xenografted in 48 hpf zebrafish embryo assessed as inhibition of cancer cell proliferation compound treated for 4 days; assay type: functional, cell-based
[13] = system: beta-glucosidase; test: (§2) Drug metabolism assessed as zebrafish intestinal beta-glucosidase-mediated deglycosylation of compound at 80 uM after 2.5 hrs by resorufin-beta-D-glucopyranoside-based fluorescence assay; assay type: ADME, Danio rerio; details: zebrafish intestinal beta-glucosidase, probe resorufin-beta-D-glucopyranoside, read-out: Drug metabolism
In short: (§3)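 Larvae at 7 dpf (24 per well) were incubated in E3 without methylene blue with Res-β-Glc probe at 400 μM, with or without 80 μM compound, for 2.5 h at 31 °C, then washed. Larvae showing reduced fluorescence against probe-alone larvae were counted by microscopy (n = 3, SD). Lysates were also read at ex 570/em 610 nm.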

[14] = Drug metabolism assessed as zebrafish intestinal beta-glucosidase-mediated formation of quercetin after 2.5 hrs by resorufin-beta-D-glucopyranoside-based fluorescence assay; assay type: ADME, Danio rerio; in short: as §3
[15] = Drug metabolism assessed as zebrafish intestinal beta-glucosidase-mediated formation of quercetin at 80 uM after 2.5 hrs by resorufin-beta-D-glucopyranoside-based fluorescence assay; assay type: ADME, Danio rerio; in short: as §3
[16] = as §2; assay type: ADME, Danio rerio; details: 2.5 h, 80 µM; in short: as §3

| SMILES | Activity [1] | Activity [2] | Activity [3] | Activity [4] | Activity [5] | Activity [6] | Activity [7] | Activity [8] | Activity [9] | Activity [10] | Activity [11] | Activity [12] | metabolised at 2.5 h, 80 µM [13] [%] | Drug metabolism [14] | Drug metabolism [15] | Drug metabolism [16] |
| --- | --- | --- | --- | --- | --- | --- | --- | --- | --- | --- | --- | --- | --- | --- | --- | --- |
| C[C@@H]1O[C@@H](Oc2c(-c3ccc(O)c(O)c3)oc3cc(O)cc(O)c3c2=O)[C@H](O)[C@H](O)[C@H]1O | Active | inactive | – | – | – | – | – | – | – | – | – | – | – | – | – | – |
| O=c1c(O[C@@H]2O[C@H](CO)[C@H](O)[C@H](O)[C@H]2O)c(-c2ccc(O)c(O)c2)oc2cc(O)cc(O)c12 | Active | inactive | – | – | – | – | – | – | – | – | – | – | – | – | – | – |
| O=c1c(O[C@@H]2O[C@H](CO)[C@@H](O)[C@H](O)[C@H]2O)c(-c2ccc(O)c(O)c2)oc2cc(O)cc(O)c12 [ISOQUERCETIN] | Active | Active | Active | Non-toxic | Non-toxic | Non-toxic | Non-toxic | Non-toxic | Non-toxic | Non-toxic | Non-toxic | Dose-dependent effect | 57 | Dose-dependent effect | metabolite_detected | – |
| O=c1c(O)c(-c2ccc(O)c(O)c2)oc2cc(O)cc(O)c12 [QUERCETIN] | Active | Active | Active | Non-toxic | Non-toxic | Non-toxic | Non-toxic | Non-toxic | Non-toxic | Non-toxic | Non-toxic | – | – | – | – | metabolite_notdetected |
| O=c1c(O)c(-c2ccc(O[C@@H]3O[C@H](CO)[C@@H](O)[C@H](O)[C@H]3O)c(O)c2)oc2cc(O)cc(O)c12 [SPIRAEOSIDE] | Active | inactive | Active | 31.25% | 31.25% | 31.25% | 31.25% | 31.25% | 31.25% | 31.25% | Non-toxic | – | 45 | – | – | – |
